Bioassay records as filed in PubChem.
CHOP inhibitor: inhibitors of CHOP promoter induction, primary screen, cell-based, unfolded protein response, luciferase reporter; CHO-K1 CHOP-promoter luciferase, tunicamycin-induced, 15-18 h; inhibition, % at 10 µM; 220,000 compounds, 3.8% hits;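 active = compounds that reduced the stress-induced luciferase reporter signal by more than about 70% of percent inhibition, limit read from the data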;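 also: 0% = tunicamycin plus vehicle and 100% = wells without tunicamycin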
XBP1 UPR activ: activators of adaptive XBP1 UPR arm, primary screen, cell-based, CHO-XBP1 luciferase reporter, luminescence, uHTS | IRE1-XBP1 UPR activation; percent of tunicamycin response, DMSO as zero | activation, % at 20 µM | 330,000 compounds, 0.33% hits;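 active = versus positive control, 20 µM dose yields 30% or more activation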;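 also: 100% = tunicamycin at 10 µg/mL and 0% = DMSO only wells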
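Material – CHO cell line with stable XBP1 luciferase reporter · Buffer or medium – F12 plus 10% FBS · Compound – single point, 20 µM final compound, 1% DMSO · Schedule – 16-18 h cell attachment at 37 °C, then 6 h compound exposure · Signal – Steady-Glo luminescence read · Benchmarks – high control tunicamycin 10 µg/mL final, low control DMSO vehicle only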
UPR CHOP act: activators of apoptotic CHOP UPR arm, primary screen, cell-based, CHO-CHOP luciferase reporter, luminescence, uHTS; activation, % at 10 µM; UPR activation; percent of tunicamycin response over DMSO baseline; 330,000 compounds, 0.34% hits;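 active = at 10 µM dose, activation of 40% or more, normalized to positive control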;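 also: 100% = tunicamycin at 10 µg/mL and 0% = DMSO alone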
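assay system = CHO CHOP reporter cells | amount = 500 CHO-CHOP cells per well | buffer or medium = F12 with 10% FBS | incubation = 16-18 h cell attachment, then 6 h compound exposure, 37 °C | detection = luminescence read with Steady-Glo | read-out = percent activation relative to tunicamycin control | controls = tunicamycin high control, DMSO low control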
A1 inh: caspase 3/7 activation in MEF A1-2A-BIM cells, primary screen, A1 inhibitor project, cell-based, luminescence, HTS | AID 2462, 2010 | Caspase-Glo 3/7 luminescence, 3 h; percent of clofoctol response, vehicle zero | 330,000 compounds, 0.066% hits | caspase activation, % (test concentration not listed);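 active = over half of replicate activation scores above 10%, or exactly half above 10 with the replicate mean above 10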
Starred values were filed as active, the others as inactive; . = no result shown. The full list was thinned out, with hits kept by preference.

SMILES	CHOP inhibitor	XBP1 UPR activ	UPR CHOP act	A1 inh
CCC(Oc1cc(Cl)ccc1Cl)C(=O)NNC(=O)CCC(=O)O (configuration not stated)	7	-3	-1	1
Cc1cc(Cl)ccc1OCC(=O)OCC(=O)c1c(N)n(C)c(=O)n(C)c1=O	.	-2	-1	16*
CCOC(=O)c1c(NC(=O)CN(CC)CC)sc2c1CCN(C(=O)OCC)C2	75*	0	0	1
CCCC(=O)n1nc(-c2ccc(Cl)cc2)nc1SC	78*	5	5	-1
CCOc1cc(CNCCc2ccc(S(N)(=O)=O)cc2)ccc1OCc1ccc(Cl)cc1	89*	16	12	1
CC(=O)Nc1ccc(C(=O)CSc2ncn(-c3ccccc3)n2)cc1	10	-1	-3	1
CC(C)CN1C(=O)C(=O)N(CC(=O)N2CCC(Cc3ccccc3)CC2)C1=O	14	-6	0	0
Cc1ccc(C(=O)Nc2cc(C(C)C)c(O)c(C(C)C)c2)cc1	74*	-3	3	0
CCCCOc1ccc(Br)cc1CSC(=N)N	76*	.	.	.
CC(=NCCc1c(C)[nH]c2ccc(OC(F)(F)F)cc12)C1=C(O)CC(c2ccccc2)CC1=O (configuration not stated)	72*	0	0	1
CCOC(=O)c1ccc(NC(=O)Cn2nnc(-c3ccc(F)cc3)n2)cc1	81*	0	-5	0
CC1(C)COC(c2cccn2Cc2ccc(F)cc2Cl)=N1	85*	0	1	-1
COc1ccc(-c2nn(-c3ccccc3)cc2/C=C2/SC(=S)N(CCC(=O)O)C2=O)cc1	.	0	4	0
Cc1cccc(Oc2ncc(-c3ccc(Cl)cc3)cn2)c1C	34	0	4	-1
CC(C)(C)NC(=O)NC(=O)COC(=O)CCC1CCCC1	77*	-1	1	0
COc1ccc(-c2nc(C#N)c(NCc3ccc(F)cc3)o2)cc1OC	-3	12	1	2
CCOC(=O)c1nnn(-c2nonc2-n2cccc2)c1CN1CCCCC1	87*	1	4	0
O=S(=O)(Nc1cc(Cl)ccc1-n1cncn1)c1cc(Br)ccc1Br	.	-2	2	-1
Cc1ccc(OCCN2CCN(c3ncnc4sc(C)c(C)c34)CC2)cc1	72*	-3	3	0
CC(C)(O[C@@H]1O[C@H](CO)[C@@H](O)[C@H](O)[C@H]1O)[C@@H]1CC=C(C(=O)O)CC1	.	-3	1	-1
Cc1ccc(OCCCC(=O)Nc2ccc(Br)cc2)cc1	74*	-2	-1	1
Cc1ccc(Cl)cc1N1CCN(C(CC(C)C)c2nnnn2CC2CCCO2)CC1 (configuration not stated)	37	0	1	0
Cc1c(NC(=O)/C(C#N)=C/c2ccc(-c3cccc(Cl)c3)o2)c(=O)n(-c2ccccc2)n1C	61	5	1	-2
Cc1ccccc1NC(=O)COC(=O)C1C2CC3OC(=O)C1C3C2 (configuration not stated)	.	-2	3	1
CC1C/C(=C/c2ccco2)C(=O)/C(=C/c2ccco2)C1 (configuration not stated)	-10	2	6	1
SMILES	CHOP inhibitor	XBP1 UPR activ	UPR CHOP act	A1 inh
Cc1cccc(N2CCN(C(=O)Cn3sc4nc(C)cc(C)c4c3=O)CC2C)c1 (configuration not stated)	99*	-4	22	0
CCCn1c(CN(Cc2ccccc2)Cc2ccccc2)nc2c1c(=O)n(C)c(=O)n2C	92*	-1	1	1
CC(C)(C)NC(=O)Cn1cc(C#N)c2cc(Br)ccc21	79*	-3	1	0
CCc1ccc(/C=C2\SC(=S)N(CCC(=O)NC3=NCCS3)C2=O)cc1	88*	1	-6	-1
Cc1cccc(N=Cc2[nH]c3ccc(Br)c(Cl)c3c2O)c1	90*	.	.	0
O=C(c1ccco1)n1nc(NCc2ccccc2)nc1NCc1ccccc1	38	-2	3	0
CCc1c(C#N)c(SCCC(=O)Nc2ccc(F)cc2)nc2c1C(=O)CC(C)(C)C2	88*	-3	0	0
O=C(NC(NC(=S)Nc1cccc(C(=O)O)c1)C(Cl)(Cl)Cl)OCc1ccccc1 (configuration not stated)	-5	-3	1	0
CCOc1ccc(NC(=O)COc2ccc(C(=O)NCCc3ccccc3)cc2)cc1	-14	-3	2	0
O=C(CSc1ccc2ccccc2n1)N/N=C/c1ccccc1O	.	2	2	0
COc1ccc(C([O-])=Nc2ccc[n+](-c3nc4ccccc4nc3NS(=O)(=O)c3ccccc3)c2)cc1	20	-5	-3	-1
CC(c1nc2ccccc2c(=O)[nH]1)N(C)c1ccc2ccccc2c1 (configuration not stated)	51	0	3	-1
COc1ccc(CN2CCNC(=O)C2CC(=O)NC2CCCC2)cc1OC (configuration not stated)	.	0	-2	0
O=C1CCCCCCC1Sc1ccccc1[N+](=O)[O-] (configuration not stated)	83*	-2	-1	0
Cc1ccc(NCc2ccncc2)c(Br)c1	-17	-1	3	1
Cc1cc(NC(=O)c2ccccc2F)n(-c2nc3ccccc3[nH]2)n1	-23	6	4	-1
O=C(CSc1cccc(C(F)(F)F)c1)N1CCN(S(=O)(=O)c2ccccc2)CC1	81*	-6	0	-1
Cc1ccc(-c2cccc(OC(=O)c3ccccc3F)c2)cc1	21	5	2	-1
Cc1ccc(S(=O)(=O)N2CCOCC2)cc1NC(=O)C1CC(=O)N(c2ccc3c(c2)OCCO3)C1 (configuration not stated)	.	-3	1	0
CCOc1ccc(-n2cc(-c3ccccc3)c3c(N4CCOCC4)ncnc32)cc1	-2	4	0	0
CCn1c(CC(=O)Nc2ccccc2)nnc1SCC(=O)NC1=NCCS1	.	-1	0	0
Cc1ccc(C(=O)c2ccc([N+](=O)[O-])cc2)cc1	54	1	2	-1
COC(=O)n1c(=S)oc2cc(Cl)ccc21	90*	-3	-3	0
Cn1c(SCC(=O)O)nnc1-c1ccc(NC(=O)c2ccc(Cl)c(Cl)c2)cc1	0	2	0	0
CC(C)OC(=O)CSc1nnc(Cc2ccccc2)n1Cc1ccco1	66	-2	-2	0
COc1ccccc1-n1cnc2cc(NS(=O)(=O)c3ccc(Br)cc3)ccc21	79*	0	1	0
NC(=O)c1nc(-c2cccs2)nc2c1[nH]c(=O)n2-c1ccc(F)cc1	76*	2	-1	0
O=C(O)c1ccc(Nc2nc3c(s2)CCCC3)cc1	91*	-7	-9	-7
CCN(C(=O)COC(=O)c1ccccc1Nc1cccc(C)c1C)C1CCS(=O)(=O)C1 (configuration not stated)	70*	0	-1	0
